Data taken from ChEMBL document CHEMBL1145113, “Synthesis and crystal structures of substituted benzenes and benzoquinones as tissue factor VIIa inhibitors” (J Med Chem, 2003).
pIC50: −log10 of the molar value.

Columns and labels:
[1] = target: T1, Coagulation factor VII (Homo sapiens, UniProt P08709); experiment: Inhibitory activity against coagulation factor VII was determined
T1 sequence (P08709 whole entry): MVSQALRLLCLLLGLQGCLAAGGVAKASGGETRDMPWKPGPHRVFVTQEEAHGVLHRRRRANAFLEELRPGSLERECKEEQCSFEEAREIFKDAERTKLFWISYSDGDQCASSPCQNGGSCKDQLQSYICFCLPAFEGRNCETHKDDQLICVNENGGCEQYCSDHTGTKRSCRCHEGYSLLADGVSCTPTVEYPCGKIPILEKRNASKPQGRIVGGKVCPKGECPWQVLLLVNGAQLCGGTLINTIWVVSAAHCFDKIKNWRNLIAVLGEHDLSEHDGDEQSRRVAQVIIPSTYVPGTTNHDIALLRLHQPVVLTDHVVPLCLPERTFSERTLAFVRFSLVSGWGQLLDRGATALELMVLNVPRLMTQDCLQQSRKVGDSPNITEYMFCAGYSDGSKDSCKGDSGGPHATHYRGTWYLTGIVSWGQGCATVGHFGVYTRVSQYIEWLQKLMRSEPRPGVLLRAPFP

[2] = target: Coagulation factor X (Homo sapiens, UniProt P00742); experiment: Inhibitory activity against coagulation factor X was determined
How it was run: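 Human factor Xa at 0.3 nM with 0.15 mM S-2765 in 50 mM Tris-HCl pH 8.0, 100 mM NaCl, 0.1% BSA. A405 background was read immediately, then hydrolysis rate (p-nitroaniline release at 405 nm) after 60 min at room temperature. Seven concentrations in duplicate; % inhibition vs control; IC50 by four-parameter logistic fit.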

[3] = test system: Thrombin (Homo sapiens); experiment: Inhibitory activity against thrombin was determined at a concentration of 30 uM

Chain of Coagulation factor X (P00742 41-179 limits assumed): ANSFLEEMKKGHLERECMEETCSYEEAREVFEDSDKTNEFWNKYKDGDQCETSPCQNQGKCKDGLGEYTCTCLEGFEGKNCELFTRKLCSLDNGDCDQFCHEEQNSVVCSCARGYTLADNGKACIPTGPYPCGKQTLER
Chain of Coagulation factor X (P00742 235-488 limits assumed): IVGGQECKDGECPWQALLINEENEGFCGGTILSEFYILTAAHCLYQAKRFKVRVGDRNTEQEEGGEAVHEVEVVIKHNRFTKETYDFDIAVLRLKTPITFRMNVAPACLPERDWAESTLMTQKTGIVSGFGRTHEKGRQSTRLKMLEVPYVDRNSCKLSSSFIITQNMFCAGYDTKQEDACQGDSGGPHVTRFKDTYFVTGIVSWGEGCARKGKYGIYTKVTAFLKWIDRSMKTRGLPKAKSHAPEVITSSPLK

| SMILES | pIC50 [1] | pIC50 [2] | inhibition [3] [%] |
| --- | --- | --- | --- |
| CN(C)c1ccc(CNC(=O)Cc2c(F)ccc(NS(=O)(=O)Cc3ccccc3)c2F)cc1 | < 4.52 |  |  |
| N=C(N)NCCCCCNC(=O)Cc1c(F)ccc(NS(=O)(=O)Cc2ccccc2)c1F | < 4.52 | < 4.52 |  |
| N=C(N)c1ccc(CNC(=O)Cc2c(F)ccc(NCCc3ccccc3)c2F)cc1 |  | < 4.52 |  |
| COc1c(NC(C)C)ccc(-c2ccccc2)c1CC(=O)NCc1ccc(C(=N)N)cc1 |  | < 4.52 |  |
| CC(C)Nc1ccc(-c2ccccc2)c(CC(=O)NCc2ccc(C(=N)N)cc2)c1O | 5.60 | < 4.52 |  |
| O=C(Cc1c(F)ccc(NS(=O)(=O)Cc2ccccc2)c1F)NCCCn1ccnc1 | < 4.52 | < 4.52 |  |
| N=C(N)c1ccc(CNC(=O)Cc2c(-c3ccccc3)ccc(NCCc3ccccc3)c2O)cc1 |  | < 4.52 |  |
| O=C(Cc1c(F)ccc(NS(=O)(=O)Cc2ccccc2)c1F)NCC1CCNCC1 | < 4.52 | < 4.52 |  |
| O=C(Cc1c(F)ccc(NS(=O)(=O)Cc2ccccc2)c1F)NCc1ccncc1 | < 4.52 |  |  |
| CC(C)Nc1ccc(-c2cccc(N)c2)c(CC(=O)NCc2ccc(C(=N)N)cc2)c1F |  | < 4.52 |  |
| N=C(N)c1ccc(CNC(=O)Cc2c(-c3cccc(N)c3)ccc(NCc3ccccc3)c2F)cc1 | 6.30 |  |  |
| N=C(N)c1cccc(CNC(=O)Cc2c(F)ccc(NS(=O)(=O)Cc3ccccc3)c2F)c1 | < 4.52 |  |  |

Now from value to molecule:

| pIC50 [1] | pIC50 [2] | inhibition [3] [%] | SMILES |
| --- | --- | --- | --- |
| < 4.52 | < 4.52 |  | CN(C)c1ccc(CNC(=O)c2cc(NS(=O)(=O)Cc3ccccc3)ccc2Sc2ccccc2)cc1 |
| < 4.52 | < 4.52 |  | O=C(NCc1ccncc1)c1cc(NS(=O)(=O)Cc2ccccc2)ccc1Sc1ccccc1 |
| < 4.52 | < 4.52 |  | N=C(N)c1ccc(CNC(=O)Cc2c(F)ccc(NS(=O)(=O)Cc3ccccc3)c2F)cc1 |
| < 4.52 |  |  | O=C(NCC1CCNCC1)c1cc(NS(=O)(=O)Cc2ccccc2)ccc1Sc1ccccc1 |
| < 4.52 | < 4.52 | 22 | N=C(N)c1ccc(CNC(=O)c2cc(NS(=O)(=O)Cc3ccccc3)ccc2Sc2ccccc2)cc1 |
|  | < 4.52 |  | N=C(N)c1ccc(CNC(=O)Cc2c(-c3ccccc3)ccc(NCCc3ccccc3)c2F)cc1 |
